Assay results from ChEMBL document CHEMBL4350961, “Discovery of Pyrrolo[3,2- d]pyrimidin-4-one Derivatives as a New Class of Potent and Cell-Active Inhibitors of P300/CBP-Associated Factor Bromodomain” (J Med Chem, 2019).
pKd: −log10 of the molar value. The source made the active and inactive calls. The rule behind the calls is not given here.

Experiments:
[1] = target: Dual specificity mitogen-activated protein kinase kinase 2 (Homo sapiens) (UniProt P36507); experiment: Inhibition of recombinant full-length human MEK2 at 10 uM using MBP as substrate measured after 40 mins in presence of [gamma33P]ATP by scintillation counting method
[2] = test system: Dual specificity protein kinase TTK (Homo sapiens), P33981 [S389A]; experiment: Inhibition of recombinant full-length human TTK S389A mutant at 10 uM using MBP as substrate measured after 40 mins in presence of [gamma33P]ATP by scintillation counting method
[3] = target: T1, Histone acetyltransferase KAT2A (Homo sapiens, UniProt Q92830); experiment: Binding affinity to human N-terminal His-tagged GCN5 assessed as change in melting temperature at 10 uM by SYPRO orange dye-based fluorescence assay
Procedure, shortened: (§1)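 Thermal shift with His-tagged human bromodomain at 2 μM final in 10 mM HEPES pH 7.5, 500 mM NaCl. Compound at 10 μM final with 0.1% DMSO; SYPRO Orange at 1:1000. Equilibrated 3 min at 25 °C, then heated from 25 to 95 °C at 1 °C/min. Melting temperature shift taken from fluorescence; at least duplicate.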

[4] = target: Bromodomain-containing protein 9 (Homo sapiens) (UniProt Q9H8M2); experiment: Binding affinity to human N-terminal His-tagged BRD9 assessed as change in melting temperature at 10 uM by SYPRO orange dye-based fluorescence assay; procedure, shortened: as §1
[5] = target: Mitogen-activated protein kinase kinase kinase kinase 5 (Homo sapiens) (UniProt Q9Y4K4); experiment: Inhibition of recombinant full-length human MAP4K5 at 10 uM using myelin basic protein as substrate measured after 40 mins in presence of [gamma33P]ATP by scintillation counting method
[6] = target: Serine/threonine-protein kinase D2 (Homo sapiens) (UniProt Q9BZL6); experiment: Inhibition of recombinant full-length human PKD2 at 10 uM using KKLNRTLSVA as substrate measured after 40 mins in presence of [gamma33P]ATP by scintillation counting method
[7] = target: Serine/threonine-protein kinase Nek7 (Homo sapiens) (UniProt Q8TDX7); experiment: Inhibition of recombinant human NEK7 (2 to end residues) at 10 uM using FLAKSFGSPNRAYKK as substrate measured after 40 mins in presence of [gamma33P]ATP by scintillation counting method
[8] = target: Serine/threonine-protein kinase Sgk3 (Homo sapiens) (UniProt Q96BR1); experiment: Inhibition of human SGK3 (119 to end residues) using GRPRTSSFAEGKK as substrate measured after 40 mins in presence of [gamma33P]ATP by scintillation counting method
Procedure, shortened: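 Kinase panel of 422 kinases screened by Eurofins KinaseProfiler at a single test-compound concentration of 10 µM.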

[9] = target: Tyrosine-protein kinase HCK (Homo sapiens) (UniProt P08631); experiment: Inhibition of recombinant human activated HCK (230 to 497 residues) at 10 uM using GGMEDIYFEFMGGKKK as substrate measured after 40 mins in presence of [gamma33P]ATP by scintillation counting method
[10] = target: Macrophage colony-stimulating factor 1 receptor (Homo sapiens) (UniProt P07333); experiment: Inhibition of recombinant human FMS (538 to end residues) at 10 uM using KKKSPGEYVNIEFG as substrate measured after 40 mins in presence of [gamma33P]ATP by scintillation counting method
[11] = test system: Serine/threonine-protein kinase D1 (Homo sapiens), Q15139 [UNDEFINED MUTATION]; experiment: Inhibition of recombinant full-length human PKCmu R135A mutant at 10 uM using KKLNRTLSVA as substrate measured after 40 mins in presence of [gamma33P]ATP by scintillation counting method
[12] = test system: Tyrosine-protein kinase ABL1 (Homo sapiens), P00519 [Q252H]; experiment: Inhibition of recombinant human ABL Q252H mutant (27 to end residues) at 10 uM using EAIYAAPFAKKK as substrate measured after 40 mins in presence of [gamma33P]ATP by scintillation counting method
[13] = Half life in Sprague-Dawley rat at 10 mg/kg, po administered via gavage by LC-MS/MS analysis; format: ADME, organism-based; details: in vivo
Procedure, shortened: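 Male Sprague-Dawley rats, 6–8 weeks old, given a single 10 mg/kg dose by oral gavage (vehicle 2.5% ethanol, 2.5% tween-80 in saline, pH 7.0). Serial jugular blood samples taken and centrifuged to plasma. Plasma protein-precipitated with acetonitrile containing internal standard, then analysed by LC-MS/MS. Noncompartmental fit gave T1/2.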

[14] = test system: Serine/threonine-protein kinase Chk2 (Homo sapiens), O96017 [R145W]; experiment: Inhibition of recombinant human CHK2 R145W mutant (5 to end residues) at 10 uM using KKKVSRSGLYRSPSMPENLNRPR as substrate measured after 40 mins in presence of [gamma33P]ATP by scintillation counting method
[15] = target: Cyclin-dependent kinase 5/CDK5 activator 1 (Homo sapiens) (UniProt Q00535+Q15078); experiment: Inhibition of recombinant full-length human CDK5/p25 at 10 uM using histone H1 as substrate measured after 40 mins in presence of [gamma33P]ATP by scintillation counting method; format: protein-complex assay
[16] = target: Serine/threonine-protein kinase TAO1 (Homo sapiens) (UniProt Q7L7X3); experiment: Inhibition of human TAO1 (1 to 327 residues) using myelin basic protein as substrate measured after 40 mins in presence of [gamma33P]ATP by scintillation counting method
[17] = target: Maternal embryonic leucine zipper kinase (Homo sapiens) (UniProt Q14680); experiment: Inhibition of recombinant human MELK (1 to 340 residues) at 10 uM using KKLNRTLSFAEPG as substrate measured after 40 mins in presence of [gamma33P]ATP by scintillation counting method
[18] = target: Serine/threonine-protein kinase PLK3 (Homo sapiens) (UniProt Q9H4B4); experiment: Inhibition of recombinant human Plk3 (19 to 301 residues) at 10 uM using casein as substrate measured after 40 mins in presence of [gamma33P]ATP by scintillation counting method
[19] = target: T1, Histone acetyltransferase KAT2A; experiment: Binding affinity to human N-terminal His-tagged GCN5 by isothermal titration calorimetry
Target sequence in this assay (Q92830 whole entry): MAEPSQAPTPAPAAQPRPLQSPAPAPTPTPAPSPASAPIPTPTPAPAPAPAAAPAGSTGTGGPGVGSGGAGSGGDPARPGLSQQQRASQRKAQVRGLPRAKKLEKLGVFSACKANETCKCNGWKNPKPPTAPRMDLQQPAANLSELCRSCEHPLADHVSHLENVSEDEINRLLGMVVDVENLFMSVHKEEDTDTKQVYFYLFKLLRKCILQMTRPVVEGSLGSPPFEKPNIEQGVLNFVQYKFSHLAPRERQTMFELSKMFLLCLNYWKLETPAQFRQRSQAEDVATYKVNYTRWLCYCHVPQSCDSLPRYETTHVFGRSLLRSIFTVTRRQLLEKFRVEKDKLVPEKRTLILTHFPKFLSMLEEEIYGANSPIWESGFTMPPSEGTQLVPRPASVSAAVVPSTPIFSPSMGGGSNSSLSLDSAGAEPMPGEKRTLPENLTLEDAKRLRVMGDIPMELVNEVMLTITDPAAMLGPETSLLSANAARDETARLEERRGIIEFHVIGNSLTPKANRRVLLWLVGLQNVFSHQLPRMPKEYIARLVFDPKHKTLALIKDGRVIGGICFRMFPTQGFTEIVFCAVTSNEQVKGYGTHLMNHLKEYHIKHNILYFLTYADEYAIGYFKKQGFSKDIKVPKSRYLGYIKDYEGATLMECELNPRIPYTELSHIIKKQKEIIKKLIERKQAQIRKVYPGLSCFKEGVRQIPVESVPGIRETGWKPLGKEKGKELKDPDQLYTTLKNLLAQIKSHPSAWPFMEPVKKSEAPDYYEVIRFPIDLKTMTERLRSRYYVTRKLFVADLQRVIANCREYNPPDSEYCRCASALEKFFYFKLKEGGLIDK

[20] = target: Mitogen-activated protein kinase 1 (Homo sapiens) (UniProt P28482); experiment: Inhibition of recombinant full-length human MAPK1 at 10 uM using myelin basic protein as substrate measured after 40 mins in presence of [gamma33P]ATP by scintillation counting method
[21] = target: Fibroblast growth factor receptor 1 (Homo sapiens) (UniProt P11362); experiment: Inhibition of recombinant human FGFR1 (456 to 765 residues) at 10 uM using KKKSPGEYVNIEFG as substrate measured after 40 mins in presence of [gamma33P]ATP by scintillation counting method
[22] = target: Bromodomain testis-specific protein (Homo sapiens) (UniProt Q58F21); experiment: Binding affinity to human partial length BRDT bromodomain 2 (K250 to E382 residues) expressed in bacterial expression system at 1 uM by BROMOscan assay
Procedure, shortened: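 BROMOscan bromodomain cross-screen run by an outside service, compound at 1 µM against 32 recombinant bromodomains. Binding given as percent of control.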

Chain of Macrophage colony-stimulating factor 1 receptor (Homo sapiens) (P07333 whole entry): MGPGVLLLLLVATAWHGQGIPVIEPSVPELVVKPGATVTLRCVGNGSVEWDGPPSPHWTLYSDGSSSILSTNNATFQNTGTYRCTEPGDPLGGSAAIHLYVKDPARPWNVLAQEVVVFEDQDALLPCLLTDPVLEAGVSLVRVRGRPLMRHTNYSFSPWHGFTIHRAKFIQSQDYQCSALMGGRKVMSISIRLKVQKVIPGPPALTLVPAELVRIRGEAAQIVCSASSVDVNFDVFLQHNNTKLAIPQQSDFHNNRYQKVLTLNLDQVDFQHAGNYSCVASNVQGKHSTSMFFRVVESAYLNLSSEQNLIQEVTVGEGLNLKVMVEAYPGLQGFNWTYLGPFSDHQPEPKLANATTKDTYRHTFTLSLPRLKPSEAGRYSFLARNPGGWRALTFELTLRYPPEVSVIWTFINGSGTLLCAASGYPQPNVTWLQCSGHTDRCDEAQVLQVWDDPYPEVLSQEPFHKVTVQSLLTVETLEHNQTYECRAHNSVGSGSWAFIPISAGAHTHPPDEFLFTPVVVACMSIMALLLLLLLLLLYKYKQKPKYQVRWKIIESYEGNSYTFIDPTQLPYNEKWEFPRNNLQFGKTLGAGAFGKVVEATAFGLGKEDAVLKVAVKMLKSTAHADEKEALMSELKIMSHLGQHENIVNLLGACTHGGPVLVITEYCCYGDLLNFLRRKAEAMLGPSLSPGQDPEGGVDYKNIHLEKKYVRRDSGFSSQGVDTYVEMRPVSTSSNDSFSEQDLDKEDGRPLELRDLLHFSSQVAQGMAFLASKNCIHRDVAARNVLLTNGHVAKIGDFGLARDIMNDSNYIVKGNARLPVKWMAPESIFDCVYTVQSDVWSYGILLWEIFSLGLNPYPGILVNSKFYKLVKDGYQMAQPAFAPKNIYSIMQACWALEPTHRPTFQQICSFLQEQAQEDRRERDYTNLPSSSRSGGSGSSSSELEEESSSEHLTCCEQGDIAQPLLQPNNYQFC
Chain of Dual specificity protein kinase TTK (Homo sapiens), P33981 [S389A] (P33981 whole entry S389A): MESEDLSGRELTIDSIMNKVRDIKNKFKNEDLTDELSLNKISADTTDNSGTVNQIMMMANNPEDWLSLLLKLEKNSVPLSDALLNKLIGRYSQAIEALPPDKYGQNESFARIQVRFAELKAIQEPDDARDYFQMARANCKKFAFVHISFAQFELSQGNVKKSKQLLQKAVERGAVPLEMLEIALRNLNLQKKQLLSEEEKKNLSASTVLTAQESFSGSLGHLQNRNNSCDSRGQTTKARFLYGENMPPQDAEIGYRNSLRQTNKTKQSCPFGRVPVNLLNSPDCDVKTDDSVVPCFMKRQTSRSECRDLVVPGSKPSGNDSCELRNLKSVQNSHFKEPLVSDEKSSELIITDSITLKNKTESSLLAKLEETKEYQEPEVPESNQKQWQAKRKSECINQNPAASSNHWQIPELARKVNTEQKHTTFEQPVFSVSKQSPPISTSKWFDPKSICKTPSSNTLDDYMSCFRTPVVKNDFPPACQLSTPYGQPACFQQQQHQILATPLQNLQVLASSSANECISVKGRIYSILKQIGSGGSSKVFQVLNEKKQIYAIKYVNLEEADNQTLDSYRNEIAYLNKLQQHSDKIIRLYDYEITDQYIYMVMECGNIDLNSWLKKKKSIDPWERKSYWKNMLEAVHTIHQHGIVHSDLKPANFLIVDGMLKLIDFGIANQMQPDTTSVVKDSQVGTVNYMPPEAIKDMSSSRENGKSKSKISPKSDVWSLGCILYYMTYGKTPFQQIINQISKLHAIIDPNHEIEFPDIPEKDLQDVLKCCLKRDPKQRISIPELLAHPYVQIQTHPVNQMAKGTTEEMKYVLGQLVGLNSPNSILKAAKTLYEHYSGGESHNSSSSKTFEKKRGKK
Chain of Mitogen-activated protein kinase 1 (Homo sapiens) (P28482 whole entry, the tested form may be a part): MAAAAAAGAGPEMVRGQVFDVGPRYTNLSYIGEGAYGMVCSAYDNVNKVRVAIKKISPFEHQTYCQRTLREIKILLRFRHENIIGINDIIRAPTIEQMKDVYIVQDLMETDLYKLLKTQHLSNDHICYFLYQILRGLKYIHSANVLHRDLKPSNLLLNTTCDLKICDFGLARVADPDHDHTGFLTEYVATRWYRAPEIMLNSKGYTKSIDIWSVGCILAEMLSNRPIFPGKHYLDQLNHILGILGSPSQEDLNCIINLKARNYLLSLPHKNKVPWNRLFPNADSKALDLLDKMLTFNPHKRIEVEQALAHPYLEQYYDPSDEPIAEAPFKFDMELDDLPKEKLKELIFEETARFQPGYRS
Chain of Bromodomain-containing protein 9 (Homo sapiens) (Q9H8M2 whole entry): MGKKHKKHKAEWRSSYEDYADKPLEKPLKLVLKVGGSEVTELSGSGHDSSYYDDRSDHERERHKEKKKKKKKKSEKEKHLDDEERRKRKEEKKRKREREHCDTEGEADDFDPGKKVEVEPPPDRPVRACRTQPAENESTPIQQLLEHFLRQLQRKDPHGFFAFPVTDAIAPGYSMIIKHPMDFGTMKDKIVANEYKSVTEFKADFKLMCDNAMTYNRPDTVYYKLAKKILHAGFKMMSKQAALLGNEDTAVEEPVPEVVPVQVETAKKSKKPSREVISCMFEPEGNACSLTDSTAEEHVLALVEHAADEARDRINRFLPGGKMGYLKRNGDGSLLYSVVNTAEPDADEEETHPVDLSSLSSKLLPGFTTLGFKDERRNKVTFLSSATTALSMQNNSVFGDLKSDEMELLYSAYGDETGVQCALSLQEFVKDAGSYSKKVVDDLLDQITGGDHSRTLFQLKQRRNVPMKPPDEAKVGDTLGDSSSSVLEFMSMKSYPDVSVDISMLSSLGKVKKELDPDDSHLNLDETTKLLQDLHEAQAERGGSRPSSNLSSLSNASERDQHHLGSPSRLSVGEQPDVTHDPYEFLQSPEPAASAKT
Chain of Serine/threonine-protein kinase D2 (Homo sapiens) (Q9BZL6 whole entry): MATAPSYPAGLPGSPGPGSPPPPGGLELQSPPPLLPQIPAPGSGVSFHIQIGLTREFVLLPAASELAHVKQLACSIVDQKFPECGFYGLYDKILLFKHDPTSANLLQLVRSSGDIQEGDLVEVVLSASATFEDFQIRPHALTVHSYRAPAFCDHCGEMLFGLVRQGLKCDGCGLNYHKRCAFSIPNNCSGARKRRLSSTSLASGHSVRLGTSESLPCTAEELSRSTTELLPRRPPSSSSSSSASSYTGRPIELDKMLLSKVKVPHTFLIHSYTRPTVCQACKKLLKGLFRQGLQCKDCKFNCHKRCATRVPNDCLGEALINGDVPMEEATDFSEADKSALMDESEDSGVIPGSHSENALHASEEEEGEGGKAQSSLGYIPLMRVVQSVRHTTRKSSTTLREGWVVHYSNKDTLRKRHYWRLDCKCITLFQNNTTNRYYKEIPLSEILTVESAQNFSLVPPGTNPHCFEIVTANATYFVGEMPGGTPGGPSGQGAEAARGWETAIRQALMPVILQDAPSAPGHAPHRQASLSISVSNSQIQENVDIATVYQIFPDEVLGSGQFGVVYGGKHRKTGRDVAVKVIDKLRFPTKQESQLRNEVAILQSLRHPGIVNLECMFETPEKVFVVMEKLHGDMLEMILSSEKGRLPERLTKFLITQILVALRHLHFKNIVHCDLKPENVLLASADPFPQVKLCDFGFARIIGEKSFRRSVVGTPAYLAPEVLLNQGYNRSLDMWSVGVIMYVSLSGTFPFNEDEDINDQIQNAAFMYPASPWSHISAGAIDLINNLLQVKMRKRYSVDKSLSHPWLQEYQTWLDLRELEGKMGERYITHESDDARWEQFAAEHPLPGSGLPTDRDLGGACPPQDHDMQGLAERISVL
Chain of Serine/threonine-protein kinase Nek7 (Homo sapiens) (Q8TDX7 whole entry, looked up): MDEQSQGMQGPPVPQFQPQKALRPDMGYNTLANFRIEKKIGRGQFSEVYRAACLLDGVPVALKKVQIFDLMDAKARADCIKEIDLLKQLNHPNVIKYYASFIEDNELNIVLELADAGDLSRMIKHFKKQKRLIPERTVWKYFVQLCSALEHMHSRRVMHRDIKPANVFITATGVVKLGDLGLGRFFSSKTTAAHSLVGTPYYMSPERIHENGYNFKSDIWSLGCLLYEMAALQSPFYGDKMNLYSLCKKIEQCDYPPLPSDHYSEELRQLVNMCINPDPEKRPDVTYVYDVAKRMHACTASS

Which inhibition [1] does the source give for `CN1C[C@H](Nc2nc3cc[nH]c3c(=O)n2C)C[C@H](c2ccc3c(c2)OCCO3)C1` here?
The inhibition was “inactive”.

What about the inhibition [2] of the same compound?
The inhibition was “inactive”.

What about the ΔTm [3] of the same compound?
Its ΔTm is 7.3 °C.

And the ΔTm [4]?
Its ΔTm is 2.1 °C.

And the inhibition [5]?
Its inhibition is “inactive”.

And the inhibition [6]?
The inhibition was “inactive”.

What about the inhibition [7] of the same compound?
The inhibition was “inactive”.

What about the inhibition [8] of the same compound?
Its inhibition is “inactive”.

And the inhibition [9]?
Its inhibition is “inactive”.

What about the inhibition [10] of the same compound?
The inhibition was “inactive”.

What about the inhibition [11] of the same compound?
The inhibition was “inactive”.

What about the inhibition [12] of the same compound?
The inhibition was “inactive”.

And the half-life [13]?
The half-life was 1.51 h.

And the inhibition [14]?
Its inhibition is “inactive”.

What about the inhibition [15] of the same compound?
The inhibition was “inactive”.

And the inhibition [16]?
Its inhibition is “inactive”.

And the inhibition [17]?
The inhibition was “inactive”.

And the inhibition [18]?
The inhibition was “inactive”.

And the pKd [19]?
Its pKd is 6.98.

And the inhibition [20]?
The inhibition was “inactive”.

And the inhibition [21]?
The inhibition was “inactive”.

And the Activity [22]?
Its Activity is “inactive”.
